{"data": "Assay results of several laboratories", "target": "TGF-beta receptor type-2 (TGFBR2, Homo sapiens, UniProt P37173)"}
{"Structure (SMILES)": "Cc1sc(C(=O)NC2COC2)cc1-n1cc(NC(=O)Nc2c(F)cccc2Cl)cn1", "effect on": "enzyme activity", "action": "inhibitor", "concentration": "10 µM", "measurement": "remaining activity", "result": "86.8%"}
{"Structure (SMILES)": "O=C(Nc1cccnn1)N1CC(C/C=C/c2cncc(Oc3ccc(C(F)(F)F)cn3)n2)C1", "effect on": "cell-free assay", "technique": "competition with immobilised ligand", "concentration": "1 µM", "measurement": "remaining binding", "result": "100%"}
{"Structure (SMILES)": "CN1CC(Oc2cnc(C#N)cc2-c2ccn3nc(NC(=O)C4CC4)cc3c2)C1", "effect on": "enzyme activity", "action": "inhibitor", "concentration": "1 µM", "measurement": "inhibition", "result": "11%"}
{"Structure (SMILES)": "Cc1nc(N2CC[C@@H](O)C2)ncc1-c1cc(C(F)(F)F)cc2[nH]ncc12", "effect on": "cell-free assay", "technique": "competition with immobilised ligand", "concentration": "1 µM", "measurement": "remaining binding", "result": "99%"}
{"Structure (SMILES)": "Cc1ccc(Nc2nccc(N(C)c3ccc4c(C)n(C)nc4c3)n2)cc1S(N)(=O)=O", "effect on": "cell-free assay", "concentration": "0.5 µM", "measurement": "remaining signal", "result": "100%"}
{"Structure (SMILES)": "CC(C)(C)c1nc(-c2cccc(NS(=O)(=O)c3c(F)cccc3F)c2F)c(-c2ccnc(N)n2)s1", "effect on": "enzyme activity", "action": "inhibitor", "technique": "radiometric", "concentration": "1 µM", "measurement": "remaining activity", "result": "42%"}
{"Structure (SMILES)": "Cc1nc(C2CCN(C(=O)c3ccc(OC(F)(F)F)cc3N)CC2)c2ncc(N3CCN(C)CC3)cc2n1", "effect on": "cell-free assay", "technique": "competition with immobilised ligand", "concentration": "1 µM", "measurement": "remaining binding", "result": "93%"}
{"Structure (SMILES)": "O=C1NC(=O)c2cc(Nc3ccc(F)cc3)c(Nc3ccc(F)cc3)cc21", "effect on": "cell-free assay", "concentration": "0.5 µM", "measurement": "remaining signal", "result": "85.2%"}
{"Structure (SMILES)": "CC(C)(O)[C@H]1CC[C@H](Nc2ccc3ncc(-c4cccc(C(F)(F)F)c4)n3n2)CC1", "effect on": "enzyme activity", "action": "inhibitor", "concentration": "1 µM", "measurement": "remaining activity", "result": "73.8%"}
{"Structure (SMILES)": "Cc1ccc(C(=O)Nc2ccc(CN3CCN(C)CC3)c(C(F)(F)F)c2)cc1C#Cc1cnc2cccnn12", "effect on": "cell-free assay", "concentration": "23.5 nM", "measurement": "remaining signal", "result": "76%"}
{"Structure (SMILES)": "COc1cc2c(N3CCN(C(=O)Nc4ccc(OC(C)C)cc4)CC3)ncnc2cc1OCCCN1CCCCC1", "effect on": "cell-free assay", "concentration": "0.5 µM", "measurement": "remaining signal", "result": "102%"}
{"Structure (SMILES)": "COc1cc(Cl)c(C(=O)N[C@@H](CN[C@H]2CC[C@@H](N)CC2)Cc2ccc(C#N)cc2)cc1-c1ccc(CN[C@H](C)c2ccc(C)cc2)o1", "effect on": "enzyme activity", "action": "inhibitor", "concentration": "1 µM", "measurement": "remaining activity", "result": "94%"}
